Compound activity (PubChem BioAssay)
KCNK9 inh: KCNK9 potassium channel inhibitors, primary screen, HEK293 cells, thallium flux | B-score at 10 µM | Potassium channel subfamily K member 9 (Homo sapiens), Q9NPC2 | AID 488922, 2010 | hit rate 1.2% among 310,000 | FluxOR thallium flux fluorescence; stronger effect = lower value;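 active = ratio B-score over 3 SD below the library mean, with starting fluorescence within 5 SD of its mean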;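 note: negative B-score means less thallium flux so channel inhibition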
Target sequence (Q9NPC2 whole entry, looked up): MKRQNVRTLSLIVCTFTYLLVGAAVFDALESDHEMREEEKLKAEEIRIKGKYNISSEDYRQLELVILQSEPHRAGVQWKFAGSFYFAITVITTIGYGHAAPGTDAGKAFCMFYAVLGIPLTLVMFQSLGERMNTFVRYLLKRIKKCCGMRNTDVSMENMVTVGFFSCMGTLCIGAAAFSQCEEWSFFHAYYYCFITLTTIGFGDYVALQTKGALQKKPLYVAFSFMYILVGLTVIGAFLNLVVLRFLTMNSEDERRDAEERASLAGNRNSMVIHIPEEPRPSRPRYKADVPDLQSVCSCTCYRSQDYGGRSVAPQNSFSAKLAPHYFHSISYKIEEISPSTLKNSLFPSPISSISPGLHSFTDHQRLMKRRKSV
hERG protect: hERG rescue from dofetilide block, primary screen, cell-based, CHO-hERG, FluxOR thallium flux, dofetilide IC70. Voltage-gated inwardly rectifying potassium channel KCNH2 (Homo sapiens), Q12809. dofetilide IC70 present. activation (rescue from dofetilide block), less the hit threshold, % at 10 µM. hit rate 0.51% among 310,000. AID 1511, 2009;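 active = activation above the mean of controls blocked by dofetilide plus 5 SD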;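 note: thallium influx through hERG after potassium depolarization seen as dye fluorescence rise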
KCNQ1 inh: inhibitors of human KCNQ1 channel, primary screen, cell-based, thallium flux, high-throughput | Potassium voltage-gated channel subfamily KQT member 1 (Homo sapiens), P51787 | CHO-K1 KCNQ1, FluxOR thallium flux fluorescence; stronger effect = higher value | B-score at 10 µM | hit rate 1.3% among 310,000 | AID 2642, 2010;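 active = compounds whose thallium flux B-score, printed positive for inhibition, exceeds three library SD while starting fluorescence stays within three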;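 note: channel opened by potassium depolarization with thallium stimulus after 20 min compound exposure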
KCNQ1 act: potentiators or activators of KCNQ1 channel, primary screen, cell-based, thallium flux, high-throughput; Potassium voltage-gated channel subfamily KQT member 1 (Homo sapiens), P51787; hit rate 0.35% among 310,000; B-score at 10 µM; CHO-K1 KCNQ1, thallium flux FluxOR fluorescence; stronger effect = higher value;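 active = fluorescence ratio B-score, a plate-corrected score, at least three library SD, with initial intensity B-score within 5 SD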
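System: Stable KCNQ1 CHO-K1 line | Incubation: 90 min dye loading and 20 min compound exposure, both at room temperature | Measure: Ratio B score | Medium: Assay buffer for compound exposure, DMSO matched across wells | Compound dosing: Single-concentration screen | Probe or stimulus: K+/Tl+ depolarizing stimulus | Measured by: Kinetic FluxOR fluorescence, 10 s baseline plus 110 s post-stimulus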
KCNK3 inh: human KCNK3 channel inhibitors, primary screen, CHO cells, FluxOR thallium flux, B-score | B-score at 10 µM | Potassium channel subfamily K member 3 (Homo sapiens), O14649 | hit rate 0.84% among 340,000 | FluxOR fluorescence; stronger effect = lower value;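 active = B-score under library mean minus 4 SD, starting fluorescence ratio at most library mean plus 5 SD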;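 note: more negative B-score means stronger inhibition of thallium flux through KCNK3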
Kir21 inh: inhibitors of mouse Kir2.1 inward-rectifier potassium channel; Inward rectifier potassium channel 2 (Mus musculus), P35561; HEK293-Kir2.1, FluxOR thallium flux fluorescence; stronger effect = lower value; B-score at 10 µM; hit rate 0.85% among 310,000; AID 1672, 2009;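 active = fluorescence ratio B-score at or below minus 3 SD of library scores, with starting-brightness B-score within 2 SD, cut at about -4.2 in these data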;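 note: channel flux triggered by added potassium and thallium sulfate stimulus; B-score of peak minus minimum fluorescence over baseline after thallium stimulus; more negative B-score means stronger Kir2.1 block with less thallium influx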
Numbers without * were called inactive; i = inactive; . = no result given. An excerpt weighted towards active compounds, which were near 3.8% of everything screened.

SMILES | KCNK9 inh | hERG protect | KCNQ1 inh | KCNQ1 act | KCNK3 inh | Kir21 inh
O=c1[nH][nH]c(-c2ccccc2)c1C=Nc1ccccc1 | i | -4 | i | i | i | -0.46
Cc1ccc(-c2cc3cccc[n+]3cc2-c2ccc(C)cc2)cc1 | i | -29 | 8* | i | i | -12*
COc1ccc(C)cc1Nc1c2c(nc3ccccc13)CCC2 | i | -15 | i | i | i | -9.3*
CCN(CCNCC(O)COCc1ccc(Cl)cc1)c1cccc(C)c1 (stereo unspecified) | i | -20 | i | i | i | -7.5*
NNC(=O)c1cc2nc(-c3cccs3)cc(C(F)(F)F)n2n1 | i | -6 | i | i | i | 1.2
O=C(Nc1ncc([N+](=O)[O-])s1)c1ccc2c(c1)OCO2 | i | -6 | i | i | i | 0.54
S=C(Nc1ccc(Cl)cc1)NC1CCN(Cc2ccccc2)CC1 | i | -12 | i | i | i | -4.7*
Cc1cccc(N(C)S(=O)(=O)c2cccc3nsnc23)c1 | i | -5 | i | i | i | -4.3*
COc1ccc(C=O)cc1CSc1nnc(COc2cccc3cccnc23)o1 | i | -18 | i | i | i | -4.9*
COc1ccc(-c2csc(NC(=O)C3CCCCN3S(=O)(=O)c3ccccc3)n2)cc1 (stereo unspecified) | i | -8 | i | 151* | i | -1.6
CCc1ccc(/C=C2\Oc3c(ccc(O)c3CN3CCN(C)CC3)C2=O)cc1 | i | -22 | 8* | i | i | -8.5
Cc1cc2c(c(=O)o1)C(c1cccs1)C(C#N)=C(N)O2 (stereo unspecified) | i | -7 | i | i | i | 1.2
O=C(CSc1nc(-c2ccc(F)cc2)cs1)NC(=O)NCc1ccco1 | i | 4.9* | i | i | i | 1.5
CCn1c(O)c(N=NC(=S)NCC2CCCO2)c2ccccc21 (stereo unspecified) | i | 6.3* | i | i | i | 0.16
CCOC(=O)c1c(NC(=O)CN2CCN(C(=O)c3ccco3)CC2)sc(C)c1C | i | -2 | i | i | i | 1.5
OC(CNCc1cccc(Br)c1)c1ccccc1 (stereo unspecified) | i | -11 | i | i | i | -4.3*
CCCCSc1nnc(CCNC(=O)OC(C)(C)C)o1 | i | -2 | i | i | i | 0.35
Cc1[nH]n(-c2ccccc2)c(=O)c1C(c1ccccc1[N+](=O)[O-])C(C#N)C#N (stereo unspecified) | i | -9 | i | i | i | -0.95
COc1ccc(/C=C/c2cc(=O)c3cc(Cl)ccc3o2)cc1 | i | 4.6* | i | i | i | 0.04
CCn1cc(CNC(=O)c2cccc([N+](=O)[O-])c2)c(C)n1 | i | -5 | i | i | i | 1.6
Cc1cc(C)c2nc(N3CCCN(C(=O)c4cnccn4)CC3)c(C#N)cc2c1 | i | -18 | i | i | i | -5*
COc1ccc(C(=O)NN/C(C)=C/C(=O)c2ccccc2)cc1 | i | 9.1* | i | i | i | -2.1
CCOC(=O)c1c(C(C)(C)C)oc2ccc(O)cc12 | . | . | . | . | i | .
CCOc1ccc(/C=C2\SC(=S)N(CCC(=O)O)C2=O)cc1 | i | -15 | i | i | i | -0.91
CCC(=O)Nc1cccc(NC(=S)NC(=O)c2ccc(Cl)cc2Cl)c1 | i | -4 | i | i | i | -0.09
SMILES | KCNK9 inh | hERG protect | KCNQ1 inh | KCNQ1 act | KCNK3 inh | Kir21 inh
CC(C)CNC(=S)N1CCN(C(c2ccccc2)c2ccccc2)CC1 | i | -8 | i | i | i | -0.3
C=CCOc1cccc(C(=O)N2CCCC(CCC(=O)NCc3ccccc3F)C2)c1 (stereo unspecified) | i | -5 | i | i | i | -2
Cc1ccc(NC(=O)COC(=O)CCC(=O)c2cccs2)cc1S(=O)(=O)N1CCOCC1 | i | -11 | i | i | i | 0.11
CC(C)c1ccc(NC(=O)C2CC2c2ccccc2)cc1 (stereo unspecified) | i | -8 | i | i | i | 0.45
CCN(CC)CCCN=Cc1c(O)n(Cc2ccccc2)c(=O)c2ccccc12 | i | -5 | i | i | i | -1.6
COc1ccccc1OCCCCCc1c(C)n[nH]c1C | i | -16 | i | i | i | -1.4
Cc1ccc(F)c(NC(=O)c2ccc(Cn3cc(Cl)cn3)cc2)c1 | i | -10 | i | i | i | 0.09
CC(Nc1ncnc2ccccc12)c1ccccc1 (stereo unspecified) | i | -18 | 6* | i | i | 0.63
CC(C)CC[n+]1ccccc1/C=C/c1ccc(N(C)C)cc1 | i | -31 | i | i | i | -14
N#Cc1c(SCC(=O)O)nc(N2CCCCC2)c2c1CCCC2 | i | -4 | i | i | i | 2.4
CC(CNC(=O)COc1ccccc1)OC(=O)Nc1ccc(Cl)c(Cl)c1 (stereo unspecified) | i | -23 | i | 9* | i | 1.4
CC(NC(=S)Nc1ccc(F)cc1)c1ccccc1 (stereo unspecified) | i | -2 | i | i | i | -2.6
COc1ccccc1Nc1nc(-c2ccccc2)nc2ccccc12 | -7.2* | -10 | i | i | i | -0.25
COc1ccc(OC)c(/C=C/C(=O)NCCc2nc3ccccc3[nH]2)c1 | i | -10 | 7* | i | i | 1
CCc1ccc2[nH]c(=O)c(CN(CCCN3CCOCC3)C(=O)Nc3cccc(Cl)c3)cc2c1 | i | -26 | 6* | i | i | 0.65
Cc1nc(N2CCC(C)CC2)c2c(C)c(C(=O)Nc3ccc(C(F)(F)F)cc3)sc2n1 | i | 0 | 10* | i | i | 2
COc1cccc(CN2CCN(S(=O)(=O)c3ccc(Br)cc3)CC2)c1 | i | -3 | i | i | -9.7* | -0.46
O=C(O)COc1ccc2c(c1)CCCC2 | i | 2 | i | i | i | -0.39
COc1cc(NC(=O)CSc2c3c(nc4ccccc24)CCC3)cc(OC)c1OC | i | -12 | i | i | i | -0.92
CC(=O)Nc1ccc(N=Cc2nc(-c3ccc(C)cc3)oc2O)cc1 | -6.8* | -10 | i | i | i | -0.19
Cc1cc(C)c(C)c(OCCNCc2ccccc2)c1 | i | -6 | i | i | i | -5.5*
CC(CC(=O)Nc1ncc([N+](=O)[O-])s1)c1ccccc1 (stereo unspecified) | i | -6 | 11* | i | i | -0.02
COc1ccccc1-[n+]1c(C)cc(/C=C2\Sc3ccccc3N2C)cc1C | i | -46 | i | i | i | -24
